Reference: ChEMBL document CHEMBL1124681, “Studies on hindered phenols and analogues. 1. Hypolipidemic and hypoglycemic agents with ability to inhibit lipid peroxidation” (J Med Chem, 1989)
Values after ≈ are worked out from the molar mass of the structure shown. Values joined by “and” are separate entries in the source; they are usually repeats but may differ in a detail not shown here. Equal values may be shown once.

Columns and labels:
[1] = species: Rattus norvegicus; test: In vitro inhibitory activity against rat microsomal lipid peroxidation (m-LPO); assay type: functional
How it was run: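 Lipid peroxidation used rat liver microsomes driven by ferrous sulfate/cysteine, per the Malvy et al. approach. IC50 is given in µg/mL.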

[2] = tested on: Mus musculus; test: (§1) In vivo activity against triglycerides (TG) by using Alloxan-induced hyperlipoperoxidemia method in BALB/c mice after peroral administration at 100 mg/Kg dose; assay type: functional
How it was run: (§2)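 Male BALB/c mice, 8 weeks old, were fasted 18 h and then given alloxan 75 mg/kg iv. Compound was dosed orally 30 min before and 24 and 30 h after alloxan. Cervical blood was taken at 48 h, diluted in saline and centrifuged. Serum LPO was measured by TBA method; cholesterol and TG by enzymatic kits. Values are % decrease versus alloxan controls without compound.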

[3] = tested on: Mus musculus; test: In vivo activity against hypocholesterol (CHOL) by using Alloxan-induced hyperlipoperoxidemia method in BALB/c mice after peroral administration at 100 mg/Kg dose; assay type: functional; how it was run: as §2
[4] = tested on: Mus musculus; test: In vivo activity against serum lipid peroxidation level (s-LPO) by using Alloxan-induced hyperlipoperoxidemia method in BALB/c mice after peroral administration at 100 mg/Kg dose; assay type: functional; how it was run: as §2
[5] = tested on: Mus musculus; test: In vivo activity against triglycerides (TG) by using Alloxan-induced hyperlipoperoxidemia method in BALB/c mice after peroral administration at 300 mg/kg dose; assay type: functional; settings: route oral; how it was run: as §2
[6] = tested on: Mus musculus; test: In vivo activity against hypocholesterol (CHOL) by using Alloxan-induced hyperlipoperoxidemia method in BALB/c mice after peroral administration at 100 mg/kg dose; assay type: functional; settings: route oral; how it was run: as §2
[7] = tested on: Mus musculus; test: In vivo activity against serum lipid peroxidation level (s-LPO) by using Alloxan-induced hyperlipoperoxidemia method in BALB/c mice after peroral administration at 100 mg/kg dose; assay type: functional; settings: route oral; how it was run: as §2
[8] = tested on: Mus musculus; test: In vivo activity against serum lipid peroxidation level (s-LPO) by using Alloxan-induced hyperlipoperoxidemia method in BALB/c mice after peroral administration at 300 mg/kg dose; assay type: functional; settings: route oral; how it was run: as §2
[9] = species: Rattus norvegicus; test: Hypotriglyceridemic activity of Wistar-Imamichi rats in 12 animals
[10] = tested on: Mus musculus; test: Hypoglycemic activity at dose 50 mg/Kg in KK-mice after peroral administration; assay type: functional
How it was run: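 Male KK-mice, a genetically diabetic NIDDM model, were housed singly from 8 weeks of age and used at about 4-5 months once body weight exceeded 40 g. Compound was suspended in 0.5% carboxymethylcellulose saline and dosed orally 18 h before tail-vein blood sampling into heparinized tubes. Plasma glucose was measured with a glucose analyzer. Values are % decrease versus vehicle-dosed controls run simultaneously.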

[11] = tested on: Mus musculus; test: as §1; assay type: functional; how it was run: as §2; remark: listed apart in the source
[12] = tested on: Mus musculus; test: In vivo activity against hypocholesterol (CHOL) by Alloxan-induced hyperlipoperoxidemia method in BALB/c mice after peroral administration at 50 mg/Kg dose; assay type: functional; how it was run: as §2
[13] = tested on: Mus musculus; test: In vivo activity against serum lipid peroxidation level (s-LPO) by using Alloxan-induced hyperlipoperoxidemia method in BALB/c mice after peroral administration at 50 mg/Kg dose; assay type: functional; how it was run: as §2
[14] = tested on: Mus musculus; test: In vivo activity against triglycerides (TG) by Alloxan-induced hyperlipoperoxidemia method in BALB/c mice after peroral administration at 50 mg/Kg dose; assay type: functional; how it was run: as §2
[15] = species: Rattus norvegicus; test: Inhibitory activity on peroxidation by a relative peroxide value(POV) to vitamin E by using ethyl linoleate; assay type: functional
How it was run: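 Peroxide formed was titrated with 0.01 N Na2S2O3 after adding water. The peroxide value was expressed relative to vitamin E.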

[16] = tested on: Mus musculus; test: In vivo activity against triglycerides (TG) by using Alloxan-induced hyperlipoperoxidemia method in BALB/c mice after peroral administration at 200 mg/Kg dose; assay type: functional; how it was run: as §2
[17] = tested on: Mus musculus; test: In vivo activity against triglycerides (TG) by using Alloxan-induced hyperlipoperoxidemia method in BALB/c mice after peroral administration at 300 mg/Kg dose; assay type: functional; how it was run: as §2
[18] = tested on: Mus musculus; test: In vivo activity against hypocholesterol (CHOL) by using Alloxan-induced hyperlipoperoxidemia method in BALB/c mice after peroral administration at 200 mg/Kg dose; assay type: functional; how it was run: as §2
[19] = tested on: Mus musculus; test: In vivo activity against hypocholesterol (CHOL) by using Alloxan-induced hyperlipoperoxidemia method in BALB/c mice after peroral administration at 300 mg/Kg dose; assay type: functional; how it was run: as §2
[20] = tested on: Mus musculus; test: In vivo activity against serum lipid peroxidation level (s-LPO) by using Alloxan-induced hyperlipoperoxidemia method in BALB/c mice after peroral administration at 200 mg/Kg dose; assay type: functional; how it was run: as §2
[21] = tested on: Mus musculus; test: In vivo activity against serum lipid peroxidation level (s-LPO) by using Alloxan-induced hyperlipoperoxidemia method in BALB/c mice after peroral administration at 300 mg/Kg dose; assay type: functional; how it was run: as §2
[22] = tested on: Rattus norvegicus; test: Liver weight in Wistar-Imamichi rats at 200 mg/Kg dose in 12 rats; assay type: functional
[23] = species: Rattus norvegicus; test: liver weight in Wistar-Imamichi rats at 0.2% in the diet for 7 days in 6 rats; settings: dose 0.2% in diet
[24] = tested on: Rattus norvegicus; test: Hypotriglyceridemic activity of Wistar-Imamichi rats in 6 animals at 300 mg/kg dose
[25] = tested on: Mus musculus; test: In vivo activity against triglycerides (TG) by using Alloxan-induced hyperlipoperoxidemia method in BALB/c mice after peroral administration at 10 mg/Kg dose; assay type: functional; how it was run: as §2
[26] = tested on: Mus musculus; test: In vivo activity against hypocholesterol (CHOL) by using Alloxan-induced hyperlipoperoxidemia method in BALB/c mice after peroral administration at 10 mg/Kg dose; assay type: functional; how it was run: as §2
[27] = tested on: Mus musculus; test: In vivo activity against serum lipid peroxidation level (s-LPO) by using Alloxan-induced hyperlipoperoxidemia method in BALB/c mice after peroral administration at 10 mg/Kg dose; assay type: functional; how it was run: as §2

| SMILES | IC50 [1] | Decrease [2] | Decrease [3] | Decrease [4] | also measured |
| --- | --- | --- | --- | --- | --- |
| Cc1cc2c(cc1O)CCC(C)(COc1ccc(CC3SC(=O)NC3=O)cc1)O2 (configuration not stated) | 0.3 µg/mL (≈ 0.726 µM) |  |  |  |  |
| Cc1c(C)c2c(c(C)c1O)CCC(COc1ccc(CC3SC(=O)NC3=O)cc1)O2 (configuration not stated) | < 0.1 µg/mL |  |  |  |  |
| Cc1c(C)c2c(c(C)c1O)CCC(C)(COc1ccc(CC3SC(N)=NC3=O)cc1)O2 (configuration not stated) | < 0.1 µg/mL | 16.8% | 7.2% | 11.9% |  |
| Cc1ccc(C)c(OCCCC(C)(C)C(=O)O)c1 [GEMFIBROZIL] | > 1 µg/mL |  |  |  | Decrease [5]: 12.3% and 15.9%; Decrease [6]: 3.2%; Decrease [7]: 12.3%; Decrease [8]: 20.5%; Decrease [9]: 39.4% |
| Cc1cc(C(C)(C)C)c(O)c(C(C)(C)C)c1 [BUTYLATED HYDROXYTOLUENE] | 0.1 µg/mL (≈ 0.454 µM) |  |  |  |  |
| Cc1c(C)c2c(c(C)c1O)CCC(C)(CCOc1ccc(CC3SC(=O)NC3=O)cc1)O2 (configuration not stated) | < 0.1 µg/mL |  |  |  |  |
| CCCC(=O)Oc1c(C)c(C)c2c(c1C)CCC(C)(COc1ccc(CC3SC(=O)NC3=O)cc1)O2 (configuration not stated) | < 0.1 µg/mL |  |  |  |  |
| Cc1c(C)c2c(c(C)c1O)CCC(C)(COc1ccc(CC(Cl)C(=O)O)cc1)O2 (configuration not stated) | 0.1 µg/mL (≈ 0.239 µM) | 33.9% | 14.9% | 46.3% |  |
| Cc1c(C)c2c(c(C)c1O)CCC(C)(COc1ccc(CC3SC(=O)NC3=O)cc1)O2 (configuration not stated) [TROGLITAZONE] | 0.1 µg/mL (≈ 0.226 µM) | 57.5% |  | 54.3% | Decrease [10]: 38.5%; Decrease [11]: 57.5%; Decrease [12]: 19.7%; Decrease [13]: 36%; Decrease [14]: 31.9% |
| COc1c(O)c(C)c2c(c1OC)OC(C)(CCOc1ccc(CC3SC(=O)NC3=O)cc1)CC2 (configuration not stated) | 0.3 µg/mL (≈ 0.615 µM) |  |  |  |  |
| Cc1cc(OCCCC(C)(C)C(=O)O)c(C)c(C)c1O | > 1 µg/mL |  |  |  | Relative peroxidation [15]: 0.71 |
| Cc1cc(OCCCCCCCC(C)(C)CO)c(C)c(C)c1O | < 0.1 µg/mL |  |  |  |  |
| CCC1(COc2ccc(CC3SC(=O)NC3=O)cc2)CCc2c(C)c(O)c(C)c(C)c2O1 (configuration not stated) | 0.1 µg/mL (≈ 0.22 µM) | 14% | 19.5% | 17.6% |  |
| CC(=O)Oc1c(C)c(C)c2c(c1C)CCC(C)(COc1ccc(CC3SC(=O)NC3=O)cc1)O2 (configuration not stated) | < 0.1 µg/mL | -4% | 4% | 6.7% | Decrease [10]: 2.6% |
| CC1(COc2ccc(CC3SC(=O)NC3=O)cc2)CCc2cc(O)c(C(C)(C)C)cc2O1 (configuration not stated) | < 0.1 µg/mL | -48.6% | 5.6% | 16.1% | Decrease [10]: 28.5% |
| COc1c(OC(C)=O)c(C)c2c(c1OC)OC(C)(CCOc1ccc(CC3SC(N)=NC3=O)cc1)CC2 (configuration not stated) | 0.3 µg/mL (≈ 0.568 µM) |  |  |  |  |
| Cc1c(C)c2c(c(C)c1O)SC(C)O2 (configuration not stated) | < 0.1 µg/mL |  |  |  |  |
| Cc1c(C)c2c(c(C)c1O)SCO2 | < 0.1 µg/mL |  |  |  |  |
| CC(C)(Sc1cc(C(C)(C)C)c(O)c(C(C)(C)C)c1)Sc1cc(C(C)(C)C)c(O)c(C(C)(C)C)c1 [PROBUCOL] | > 1 µg/mL | -5.3% | -1.1% | 5.8% | Decrease [16]: -25.2%; Decrease [17]: -3%; Decrease [18]: -9.7%; Decrease [19]: 0.8%; Decrease [20]: -22.1%; Decrease [21]: 6.1%; Increase [22]: 0.2% |
| Cc1c(C)c2c(c(C)c1OC(=O)c1cccnc1)CCC(C)(COc1ccc(CC3SC(=O)NC3=O)cc1)O2 (configuration not stated) | < 0.1 µg/mL |  |  |  |  |
| CC1(COc2ccc(CC3SC(=O)NC3=O)cc2)CCCCC1 (configuration not stated) [CIGLITAZONE] | > 1 µg/mL | 7.9% | 10.8% | 18.7% |  |
| CCCC1Oc2c(C)c(C)c(O)c(C)c2S1 (configuration not stated) | < 0.1 µg/mL |  |  |  |  |
| Cc1c(C)c2c(c(C)c1O)CCC(COc1ccc(CC3SC(=O)NC3=O)cc1)(CC(C)C)O2 (configuration not stated) | 0.1 µg/mL (≈ 0.207 µM) | 11.9% | 12.1% | 1.5% |  |
| Cc1cc(OCCCC(C)(C)CO)c(C)c(C)c1O | 0.1 µg/mL (≈ 0.375 µM) |  |  |  | Decrease [7]: 27.4%; Relative peroxidation [15]: 0.42; Increase [23]: 23.9%; Decrease [24]: 57.3% |
| Cc1c(C)c2c(c(C)c1OC(=O)c1ccccc1)CCC(C)(COc1ccc(CC3SC(=O)NC3=O)cc1)O2 (configuration not stated) | 0.1 µg/mL (≈ 0.183 µM) |  |  |  |  |
| CC(=O)Oc1c(C)c(C)c2c(c1C)CCC(C)(CCC[C@H](C)CCC[C@H](C)CCCC(C)C)O2 (some centres not stated) [TOCOPHEROL ACETATE] | > 1 µg/mL | 27.3% | 10.7% | 46.1% | Decrease [25]: 36.5%; Decrease [17]: 16.1%; Decrease [12]: 8.3%; Decrease [26]: 20.4%; Decrease [19]: 9.1%; Decrease [27]: 23.5%; Decrease [21]: 56.6%; Decrease [13]: 27.9%; Decrease [14]: 5.2% |
| CCOC(=O)C(C)(C)Oc1ccc(Cl)cc1 [CLOFIBRATE] | > 1 µg/mL | 19.6% | 5.9% | 26.6% | Decrease [17]: 22.8%; Decrease [19]: 6.8%; Decrease [21]: 37.6%; Decrease [13]: 2.8%; Decrease [14]: 1.1%; Increase [22]: 37.2%; Decrease [9]: 37.6% |
| CC(=O)Oc1cc2c(cc1C)OC(C)(COc1ccc(CC3SC(N)=NC3=O)cc1)CC2 (configuration not stated) | 0.3 µg/mL (≈ 0.66 µM) |  |  |  |  |
| CC1(CCOc2ccc(CC3SC(=O)NC3=O)cc2)CCc2cc(O)c(C(C)(C)C)cc2O1 (configuration not stated) | 0.1 µg/mL (≈ 0.213 µM) |  |  |  |  |
| CC(=O)Oc1cc2c(cc1C(C)(C)C)OC(C)(CCOc1ccc(CC3SC(N)=NC3=O)cc1)CC2 (configuration not stated) | 0.1 µg/mL (≈ 0.196 µM) |  |  |  |  |
